Data as given in ChEMBL document CHEMBL3232761, “Novel metronidazole-chalcone conjugates with potential to counter drug resistance in Trichomonas vaginalis” (Eur J Med Chem, 2014).
Converted amounts (≈) assume the structure as drawn.

Columns and labels:
[1] = system: Trichomonas vaginalis; test: Antitrichomonal activity against metronidazole-susceptible Trichomonas vaginalis clinical isolate by trypan blue staining-based cell counting; assay type: functional
Outline: (§1)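 Log-phase trophozoites (grown 1 day in TYM medium with 10% heat-inactivated FBS, pH 6.8, under partial anaerobiosis at 37°C) seeded at 5 X 10³/well. Compounds dissolved in DMSO and serially diluted in TYM from 100 to 0.78 μg/ml; vehicle wells had 0.05% DMSO. Plates incubated anaerobically at 37°C, with viability followed by trypan blue counting. MIC taken at 24 h as the lowest concentration leaving all trophozoites nonviable.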

[2] = system: Trichomonas vaginalis; test: Ratio of MIC for metronidazole-resistant Trichomonas vaginalis ATCC 50143 to metronidazole-susceptible Trichomonas vaginalis clinical isolate; assay type: functional
Outline: (§2)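 Both T. vaginalis strains were grown in TYM medium (pH 6.8) with 10% heat-inactivated FBS, 2% vitamin mixture, penicillin and streptomycin, under partial anaerobiosis at 37°C. Log-phase trophozoites (5 X 10³/well) taken 1 day after subculture were exposed to twofold dilutions from 100 down to 0.78 μg/ml (from DMSO stocks), with 0.05% DMSO vehicle controls, anaerobically at 37°C. Viability was scored daily by trypan blue counting. MIC was the lowest concentration leaving all trophozoites nonviable at 24 h.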

[3] = system: Trichomonas vaginalis; test: Antitrichomonal activity against metronidazole-resistant Trichomonas vaginalis ATCC 50143 by trypan blue staining-based cell counting; assay type: functional; outline: as §1
[4] = system: HeLa; test: Cytotoxicity against human HeLa cells after 24 hrs by MTT assay; assay type: cell-based
Outline: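 HeLa cells were kept in DMEM with 10% FBS at 37°C under 5% CO₂, then seeded at 5 X 10⁴/well and grown 24 h. Medium was replaced with compound dilutions starting at 1.0 mg/ml, with 0.05% DMSO in control wells, and cells were exposed for 24 h. MTT was then added, formazan was dissolved in DMSO, and OD was read at 540 nm.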

[5] = system: Trichomonas vaginalis; test: Ratio of metronidazole MIC to compound MIC for metronidazole-resistant Trichomonas vaginalis ATCC 50143 by trypan blue staining-based cell counting; assay type: functional; outline: as §2

SMILES	MIC [1] [µg/mL]	Ratio [2]	MIC [3] [µg/mL]	IC50 [4] [µg/mL]	Ratio [5]
Cc1ncc([N+](=O)[O-])n1CCOc1ccc(C(=O)/C=C/c2ccccc2)cc1	1.56 (≈ 4.13 µM)	4	50 (≈ 132 µM)	–	–
Cc1ncc([N+](=O)[O-])n1CCOc1ccc(C(=O)/C=C/c2cccc(F)c2)cc1	25 (≈ 63.2 µM)	–	100 (≈ 253 µM)	–	–
Cc1ncc([N+](=O)[O-])n1CCOc1ccc(C(=O)/C=C/c2ccc(F)cc2)cc1	1.56 (≈ 3.95 µM)	2	6.25 (≈ 15.8 µM)	–	–
Cc1ncc([N+](=O)[O-])n1CCOc1ccc(C(=O)/C=C/c2ccc(F)c(F)c2)cc1	1.56 (≈ 3.77 µM)	2	6.25 (≈ 15.1 µM)	–	–
Cc1ncc([N+](=O)[O-])n1CCOc1ccc(C(=O)/C=C/c2cc(F)cc(F)c2)cc1	1.56 (≈ 3.77 µM)	2	3.12 (≈ 7.56 µM)	> 1000	4
Cc1ncc([N+](=O)[O-])n1CCOc1ccc(C(=O)/C=C/c2cc(F)ccc2F)cc1	1.56 (≈ 3.77 µM)	2	6.25 (≈ 15.1 µM)	–	–
Cc1ncc([N+](=O)[O-])n1CCOc1ccc(C(=O)/C=C/c2ccccc2Cl)cc1	3.12 (≈ 7.59 µM)	–	12.5 (≈ 30.4 µM)	–	–
Cc1ncc([N+](=O)[O-])n1CCOc1ccc(C(=O)/C=C/c2cccc(Cl)c2)cc1	1.56 (≈ 3.79 µM)	2	3.12 (≈ 7.59 µM)	> 1000	4
Cc1ncc([N+](=O)[O-])n1CCOc1ccc(C(=O)/C=C/c2ccc(Cl)cc2)cc1	6.25 (≈ 15.2 µM)	–	6.25 (≈ 15.2 µM)	–	–
Cc1ncc([N+](=O)[O-])n1CCOc1ccc(C(=O)/C=C/c2ccc(Cl)cc2Cl)cc1	6.25 (≈ 14 µM)	–	12.5 (≈ 28 µM)	–	–
Cc1ncc([N+](=O)[O-])n1CCOc1ccc(C(=O)/C=C/c2c(Cl)cccc2Cl)cc1	6.25 (≈ 14 µM)	–	25 (≈ 56 µM)	–	–
Cc1ncc([N+](=O)[O-])n1CCOc1ccc(C(=O)/C=C/c2ccccc2Br)cc1	3.12 (≈ 6.85 µM)	–	6.25 (≈ 13.7 µM)	–	–
Cc1ncc([N+](=O)[O-])n1CCOc1ccc(C(=O)/C=C/c2cccc(Br)c2)cc1	3.12 (≈ 6.85 µM)	–	3.12 (≈ 6.85 µM)	–	4
Cc1ncc([N+](=O)[O-])n1CCOc1ccc(C(=O)/C=C/c2ccc(Br)cc2)cc1	6.25 (≈ 13.7 µM)	–	6.25 (≈ 13.7 µM)	–	–
Cc1ncc([N+](=O)[O-])n1CCOc1ccc(C(=O)/C=C/c2ccccc2C(F)(F)F)cc1	6.25 (≈ 14 µM)	–	25 (≈ 56.1 µM)	–	–
Cc1ncc([N+](=O)[O-])n1CCOc1ccc(C(=O)/C=C/c2ccc(C(F)(F)F)cc2)cc1	3.12 (≈ 7.02 µM)	–	25 (≈ 56.1 µM)	–	–
Cc1ncc([N+](=O)[O-])n1CCOc1ccc(C(=O)/C=C/c2ccc([N+](=O)[O-])cc2)cc1	1.56 (≈ 3.69 µM)	2	6.25 (≈ 14.8 µM)	–	2
COc1ccc(/C=C/C(=O)c2ccc(OCCn3c([N+](=O)[O-])cnc3C)cc2)cc1	3.12 (≈ 7.67 µM)	–	25 (≈ 61.4 µM)	–	–
COc1ccc(/C=C/C(=O)c2ccc(OCCn3c([N+](=O)[O-])cnc3C)cc2)cc1OC	1.56 (≈ 3.57 µM)	8	12.5 (≈ 28.6 µM)	–	–
COc1ccc(OC)c(/C=C/C(=O)c2ccc(OCCn3c([N+](=O)[O-])cnc3C)cc2)c1	12.5 (≈ 28.6 µM)	–	12.5 (≈ 28.6 µM)	–	–
Cc1ccc(/C=C/C(=O)c2ccc(OCCn3c([N+](=O)[O-])cnc3C)cc2)cc1C	6.25 (≈ 15.4 µM)	–	12.5 (≈ 30.8 µM)	–	–
Cc1ncc([N+](=O)[O-])n1CCOc1ccc(C(=O)/C=C/c2cccc3ccccc23)cc1	6.25 (≈ 14.6 µM)	–	25 (≈ 58.5 µM)	–	–
Cc1ncc([N+](=O)[O-])n1CCO [METRONIDAZOLE]	1.56 (≈ 9.11 µM)	8	12.5 (≈ 73 µM)	> 1000	–
